Experimental data collected from several papers.
Compare with care: the assays were run in different laboratories.
Target: Activin receptor type-1 (ACVR1, Homo sapiens, UniProt Q04771)
Sequence (Q04771 1-509, as in one of the studies): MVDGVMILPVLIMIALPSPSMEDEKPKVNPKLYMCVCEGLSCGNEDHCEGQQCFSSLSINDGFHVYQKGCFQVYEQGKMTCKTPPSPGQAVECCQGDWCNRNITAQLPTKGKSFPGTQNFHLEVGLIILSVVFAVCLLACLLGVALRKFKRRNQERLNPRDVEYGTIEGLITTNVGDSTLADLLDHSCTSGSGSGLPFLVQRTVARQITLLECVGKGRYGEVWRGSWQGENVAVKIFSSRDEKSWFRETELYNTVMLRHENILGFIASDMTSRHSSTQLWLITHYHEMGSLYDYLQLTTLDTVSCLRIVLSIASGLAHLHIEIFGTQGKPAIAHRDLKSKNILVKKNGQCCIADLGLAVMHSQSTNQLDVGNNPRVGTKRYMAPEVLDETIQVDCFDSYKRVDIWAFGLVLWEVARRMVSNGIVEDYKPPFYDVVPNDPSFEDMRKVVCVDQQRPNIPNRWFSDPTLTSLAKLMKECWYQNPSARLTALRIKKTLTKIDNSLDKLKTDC

SMILES	read-out	action	method	concentration	measurement	result
CC1=C(C#N)C(c2ccc3c(c2)c(NC(=O)c2ccccc2C)nn3C)C(C#N)=C(C)N1	cell-free assay	–	competition with immobilised ligand	1 µM	remaining binding	99%
Cn1c2c(c3ccc(Cl)c(Cl)c31)C(C#N)C1(CCOCC1)NC2=O (stereo not drawn)	thermal stability	–	DSF	10 µM	ΔTm	0.1 °C
O=C(Nc1cnn(-c2csc(C(=O)NC3COC3)c2)c1)Nc1c(F)cccc1Cl	enzyme activity	inhibitor	–	5 µM	remaining activity	95.7%
O=C1NC(=O)c2cc(Nc3ccc(F)cc3)c(Nc3ccc(F)cc3)cc21	cell-free assay	–	–	0.5 µM	remaining signal	92.3%
COc1cccc(CNC(=O)c2nc3scc(COCc4ccc(C(=O)O)cc4)c3c(=O)[nH]2)c1	cell-free assay	–	competition with immobilised ligand	1 µM	remaining binding	94.3%
N#CC1c2c([nH]c3c(Cl)c(Cl)ccc23)C(=O)NC12CCCCC2 (racemic)	thermal stability	–	DSF	10 µM	ΔTm	0.1 °C
CN1CC(Oc2cnc(C#N)cc2-c2ccn3nc(NC(=O)C4CC4)cc3c2)C1	enzyme activity	inhibitor	–	1 µM	inhibition	-8%
Cn1c2c(c3ccc(Cl)c(Cl)c31)C(C#N)C1(CCCC1)NC2=O (stereo not drawn)	thermal stability	–	DSF	10 µM	ΔTm	-0.2 °C
CC(C)(C)c1nc2c(s1)c1nc(N)ncc1c1ccc(NS(=O)(=O)c3c(F)cccc3F)c(F)c12	enzyme activity	inhibitor	radiometric	1 µM	remaining activity	79%
CC(C)(O)[C@H]1CC[C@H](Nc2ccc3ncc(-c4cccc(C(F)(F)F)c4)n3n2)CC1	enzyme activity	inhibitor	–	1 µM	remaining activity	28.2%
Cc1cc(NC(=O)c2cccc3cc(-c4cccc5[nH]nc(N)c45)ccc23)ccc1F	enzyme activity	inhibitor	–	0.1 µM	activity vs control	105%
CCN1CCC2(CC1)NC(=O)c1c(c3ccc(Cl)c(Cl)c3n1C)C2C#N (racemic)	thermal stability	–	DSF	10 µM	ΔTm	-0.1 °C
COc1cc(-c2cn(C3CCc4ccccc4N(CC(F)(F)F)C3=O)nn2)ccc1-n1ccc(C)n1 (stereo not drawn)	cell-free assay	–	competition with immobilised ligand	1 µM	remaining binding	100%
Cn1c2c(c3ccc(Cl)c(Cl)c31)C(C#N)C(C)(C)NC2=O (stereo not drawn)	thermal stability	–	DSF	10 µM	ΔTm	1.1 °C
COc1cc2c(N3CCN(C(=O)Nc4ccc(OC(C)C)cc4)CC3)ncnc2cc1OCCCN1CCCCC1	cell-free assay	–	–	0.5 µM	remaining signal	145%
CC(C)CC(=O)N1CCc2nc(-c3ccc(Br)cc3)nc(N(C)Cc3ccccc3)c2C1	cell-free assay	–	competition with immobilised ligand	0.1 µM	remaining binding	100%
COc1cc(Cl)c(C(=O)N[C@@H](CN[C@H]2CC[C@@H](N)CC2)Cc2ccc(C#N)cc2)cc1-c1ccc(CN[C@H](C)c2ccc(C)cc2)o1	enzyme activity	inhibitor	–	1 µM	remaining activity	89%
CN1CCN(c2cnc3c(C4CCN(C(=O)c5ccc(OC(F)(F)F)cc5N)CC4)ncnc3c2)CC1	cell-free assay	–	competition with immobilised ligand	1 µM	remaining binding	100%
Clc1ccc(Nc2nnc(Cc3ccncc3)c3ccccc23)cc1	cell-free assay	–	–	0.5 µM	remaining signal	96.1%
CN([C@@H]1CCc2c(CC(=O)O)c3ccccc3n2C1)S(=O)(=O)c1ccc(F)cc1	cell-free assay	–	competition with immobilised ligand	1 µM	remaining binding	100%
N#CCCc1ccc2c(c1)-c1[nH]c3ccc([N+](=O)[O-])cc3c1CC(=O)N2	cell-free assay	–	–	0.5 µM	remaining signal	58.8%
